Test results published in the EternaBench riboswitch data.

System: MS2 coat protein
Test: apparent Kd, MS2 coat protein; higher = weaker binding; RNA-MaP array; FMN 200 µM where present
Outline: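 Each design was made on Illumina sequencing-chip clusters by stalled E. coli RNA polymerase and titrated with SNAP-549-labelled MS2 coat protein from 0.7 or 1.5 nM, doubling to 3 µM, in the absence and then the presence of constant ligand. The buffer was 100 mM Tris-HCl pH 7.5, 80 mM KCl, 4 mM MgCl2, BSA, DTT, yeast tRNA and Tween-20. The apparent Kd is the median of filtered per-cluster fits of binding curves, with green signal normalised to red-channel RNA signal and control-cluster median Fmax.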

[1] = designed as: OFF switch for flavin mononucleotide, no ligand
[2] = ligand present: flavin mononucleotide, designed as: OFF switch for flavin mononucleotide
[3] = designed as: ON switch for flavin mononucleotide, no ligand
[4] = ligand present: flavin mononucleotide, designed as: ON switch for flavin mononucleotide

Row | Sequence | apparent Kd [1] | apparent Kd [2] | apparent Kd [3] | apparent Kd [4]
1 | CGUCGGUGGCAGAAGGGACAGAGAUCCUCGCUGCCGGAUCGUCUUGCACAUGAGGAUCACCCAUGUCAGGAUAUGCCCAAGCGG | 5.35 nM | 5.15 nM | – | –
2 | AACACGAGAGGUGUUGUCUAAUCACAUGAGGAUCACCCAUGUAAGGAUAUCGCGGCUAUCGGCAUCGAGAAGGUACAGGGUGCA | 165 nM | 58.9 nM | – | –
3 | UAAUUUUGUCAAGGAUAUGUAAUAUAGAUUUGUAAACAUGAGGAUCACCCAUGUAUAUGGUGGGAACAGAAGGUGAAUGGAGAA | 196 nM | 171 nM | – | –
4 | CGUAAGAUGCAGAAGGUGUUAGCUAGAGCUACGACAUGAGGAUCACCCAUGUACUAGAAACAGUACAAGGAUAUGCAUCUUACA | – | – | 17.3 nM | 5.75 nM
5 | UAACGACACGCAGGAUAUCUAACAUGAGGAUCACCCAUGUCAGAUGACAGGGUCGCUUUACUGGCAGAGAAGGGCGAUCGAUAC | 7.44 nM | 11.2 nM | – | –
6 | GUAGCAUAAUUAGGAUAUUCAGCGAAUAGAUUGACAUGAGGAUCACCCAUGUGGCGAAAGCCUAGGGAGAAGGGAUAAUGCUAC | – | – | 254 nM | 120 nM
7 | CUGUGAUGGAUCCAGAAUUACAACAUGAGGAUCACCCAUGUGCAGGAUAUCGGGUUGAUAGGCGCCGAGAAGGGUAUGAUCACG | 164 nM | 140 nM | – | –
8 | AUAUCUUACCAAGGAUAUUUAAGAUUUGUGUAGACAUGAGGAUCACCCAUGUGGCGUUAGUCACGGGAGAAGGUGGUUUGAUAU | – | – | 140 nM | 648 nM
9 | CUUUUGUGAGGAUAUUAGUAGUUAAUAAAUAAAAUUACUACUGAGAAGGCACAUGAGGAUCACCCAUGUUCCUC | 31.5 nM | 226 nM | – | –
10 | GCAUGCUAUGUCAGGAUAUACCUCUGGAUACAUAGGUAGAAGGGACAUGAGGAUCACCCAUGUCCUAAACAUGC | 12.2 nM | 13.4 nM | – | –
11 | CCACGACAUGAGGAUCACCCAUGUCAGGAUAUCCCUCAUUGUAUGAAAAUACAAUGAGGGAGAAGGGACGUGAC | 33.8 nM | 31.6 nM | – | –
12 | GCUAUCGAUGUAGGAUAUGCUAGAGAAACUCUGGCAGAAGGACAUGAGGAUCACCCAUGUCAAUGGAUGGAGAGAAGAGAUGGC | 24.1 nM | 58 nM | – | –
13 | GUCAGCUCGUGAGGAUAUACAUGUGCUGGAAACAGCACUAUUGUGUUCACAUGAGGAUCACCCAUGUAGAAGGCACGAGCUGAU | 18.2 nM | 85.6 nM | – | –
14 | UUUAAUCGAAACAUGAGGAUCACCCAUGUGUUGUAAUUAACAUAGGAUAUUUGUAUACUUUUAUAAAAGAAGGAUGAUAAUACU | – | – | 17.8 nM | 13 nM
15 | GGACGUAAAGAGAAGGGCUACUGGUUGAAACCUGCGGCCUCUGGAACAUGAGGAUCACCCAUGUAGCAGGAUAUCUUUGCACCA | 157 nM | 26.7 nM | – | –
16 | ACAUGAGGAUCACCCAUGUGGACAUAGGAUAUUGGUGAUCAGGCGUGUUAUACAGGAUAGGUCUGCGAGAAGGGUGUACGUUGC | – | – | 588 nM | 295 nM
17 | UUGAGGUAGGAGAAGGACAGAGGCGGAAACACAAACAUGAGGAUCACCCAUGUAGGAUAUCCUAACUAACGAGAAUACCUCAAG | 6.36 nM | 6.89 nM | – | –
18 | UGUUGUAUUACAGGAUAUCUAGUAUUUUUAUAUAGAGAAGGGUAUUCACAUGAGGAUCACCCAUGUAUAUACGAGGAAGUUGUG | – | – | 30.3 nM | 32.2 nM
19 | AUGAGGUCAGGAUAUGCAUGGCGGGACUUGCGUCGUGGCGUGGAGAAGGGACAUGAGGAUCACCCAUGUGGAGA | 84.6 nM | 76.1 nM | – | –
20 | AUCAGCUCGUCAGGAUAUACGUCACUGCGUCAGCAGUGUGGUAAGAUCACAUGAGGAUCACCCAUGUAGAAGGGACUAGCUGAU | 14.8 nM | 294 nM | – | –
21 | GGGUACAUCGAAGGAUAUCAUGUAAAUACAUGAGGAUCACCCAUGUCGAUGGAGACAUCGGAGAUUGAGAAGGCCGAUGUACCG | – | – | 338 nM | 28.1 nM
22 | AAAUAAAUUAGCAUGAUAUCUUCACAUGAGGAUCACCCAUGUCAGGAUAUUUGUCCUAAAAGGACAGAGAAGGGACAUGCUAUA | 5.78 nM | 7.76 nM | – | –
23 | UUAUAUAGAGUGAGGAUAUGCUGGUCCUUGGAUCAGCAGAAGGCACAUGAGGAUCACCCAUGUAAUAUAAUAUU | 22.4 nM | 42 nM | – | –
24 | CACGAGUGAGGAUAUAGAGAGGUGAGGCUGAAGUCGCAUAUCUAGAAGGCACAUGAGGAUCACCCAUGUCCCUC | 481 nM | 503 nM | – | –

Row | Sequence | apparent Kd [1] | apparent Kd [2] | apparent Kd [3] | apparent Kd [4]
25 | AUAAUUUUAUAUAUCAUUUUAAUCAGAAGGCAUAACAUGAGGAUCACCCAUGUAAAUUAUUGUUAUGAGGAUAUGAAUUGGUUA | 14.4 nM | 54.8 nM | – | –
26 | GUAGCAUACCGAGGAUAUCUAACGACAAAGUCGACAUGAGGAUCACCCAUGUGGCGAAAGCCUUGGGAGAAGGCGGAAUGCUAC | – | – | 16.2 nM | 12.6 nM
27 | AGAUCCUGAGUCAGGAUAUAGAGACGGUAGUCGGGCUAGAAGGGACAUGAGGAUCACCCAUGUGGGUUCUUGCC | 10.7 nM | 13.1 nM | – | –
28 | GCUAUCGAUGUAGGAUAUGCUAUAGAAACUAUGGCAGAAGGACAUGAGGAUCACCCAUGUCAAUGGAUGGAGAGAAGAGAUGGC | 26.7 nM | 68.7 nM | – | –
29 | UGUCGGAGCAGAGGAUAUUACAUGAGGAUCACCCAUGUAUGAAGCAAUAGCUGGAAACAGCAAUGUAAGAAGGCUGCUCCGACA | 5.7 nM | 7 nM | – | –
30 | UAGUAUAAGGGCAUUAAACAUGAGGAUCACCCAUGUACGAUAGAGGAUAUGCAUUUCAGUUUAGAGUAGAAGGUUAGAGAAUUU | 42.1 nM | 42.9 nM | – | –
31 | UGGCACUAGGGAGGAUAUGGGAAGAUACAUGAGGAUCACCCAUGUUUAAGAAUGCCGAGAGGCAACUAGAAGGCCCUAGUACCU | – | – | 486 nM | 19.3 nM
32 | UGCUAGUGAGGAUAUGCUGGAAUAAAGAUUUGACGUGGCGAACAUGAGGAUCACCCAUGUAGAAGGCACAAUAC | 12.8 nM | 15.7 nM | – | –
33 | CUUUUGUGAGGAUAUUAGUAGUAAAUAAAUAAAAUUUCUACUGAGAAGGCACAUGAGGAUCACCCAUGUUCCUC | 31.9 nM | 182 nM | – | –
34 | UUAUAUAUUAGAGGAUAUGUGUUCAUGUUACAUGAGGAUCACCCAUGUUUAUGUUGAUUGAUCUUACAGAAGGCUAUACAAUGA | 20.1 nM | 19.9 nM | – | –
35 | GUGUACGGAGGAUAUAUGUGGCGAGCAUACGCUCGAGCUUCACAUGAGGAUCACCCAUGUAGAAGGCUGUGCAC | 19 nM | 102 nM | – | –
36 | UCCGUAAUUCUGAGCUUCGCGAUGAGAAGGGUAGAGGCUGGGUCCUACAUGAGGAUCACCCAUGUACAGGAUAUCAUUGCACGA | 14.1 nM | 30.3 nM | – | –
37 | GGUAAGAUGCAGAAGGUGUUAGCUAGAGCUACGACAUGAGGAUCACCCAUGUACUAGAAACAGUACAAGGAUAUGCAUCUUACC | – | – | 18.4 nM | 6.38 nM
38 | GUCAAGCUAGGAUAUACAUGAGGAUCACCCAUGUUAUCCUCGUGGGCAGUUUCUUCAUGUAGAAGGAGCAAAGG | 38 nM | 16.6 nM | – | –
39 | AGAAGACAUGAGGAUCACCCAUGUAAGGAUAUUGGAGGUUAGGGAUGCUGGAGUUGGACAAGAAGGUACAGGUG | 52.8 nM | 50.9 nM | – | –
40 | UGCCUGAGUCGAGGAUAUUAUGGAUCAAUUAAUACAUGAGGAUCACCCAUGUAAUUAAUUUAACAUGAGAAGGCGACUCAGGCU | – | – | 11.3 nM | 8.51 nM
41 | GUUUCCACAGGAAGGAACACUCGGAGAAGGGCACAUGAGGAUCACCCAUGUGCGGCUCGUCACGUGCAGGAUAUUCGAUAUAGA | 7.2 nM | 17.5 nM | – | –
42 | AAUUGAAACGUAGGAUAUCGCAAAGAUCUAGAACGAGAAGGACGUACAUGAGGAUCACCCAUGUUAAAUGGUGAAGAUUAGAUG | 768 nM | 916 nM | – | –
43 | GUAGCUAUCGGAGGAUAUUCAUACCGGAAACGGACAUGAGGAUCACCCAUGUGCGGAAACGCUUGGGAGAAGGCCGAUAGCUAC | – | – | 247 nM | 19.4 nM
44 | AUUAUGACCGAGUUAAGCUUCAAAACAUGAGGAUCACCCAUGUAGGAUAUCAGCACGAUAAGUGCUGAGAAGGACAUCUCGGUC | 13.5 nM | 15.5 nM | – | –
45 | GCCAUCGCAUGAGGAUAUGGCACCGUUUCGGUGCCAGAAGGCAUGUCGAAUGACAUGAGGAUCACCCAUGUAGUUAAGAUGGCA | – | – | 480 nM | 25.2 nM
46 | GCACCUUUAUUUGAACCGAUACGAACAUGAGGAUCACCCAUGUAGGAUAUGCUUAAAGUUGUGUUGCAGAAGGACAUUUAGUGC | 8.76 nM | 8.31 nM | – | –
47 | GUUAAGUGAGGAUAUGGUGAGUAGUGCCUGAGCGCUGCUCACCAGAAGGCACAUGAGGAUCACCCAUGUAUAGC | 15.7 nM | 28 nM | – | –
48 | CCAAUUCUGGCAUCCUUAUUACAUGAGGAUCACCCAUGUUGUGAGGAUAUCCCAACCCACGGUCAGGAGAAGGCACAAAGAGGG | 4.9 nM | 5.01 nM | – | –
